Hits are enriched below; roughly 3.4% of the tested compounds scored in any of these assays.
A3G deaminase: APOBEC3G DNA deaminase inhibitors, primary screen, biochemical, fluorescence, single-stranded DNA substrate, uHTS; DNA dC->dU-editing enzyme APOBEC-3G (Homo sapiens), Q9HC16; recombinant A3G, ssDNA deamination FAM/TAMRA fluorescence; inhibition, % at 20 µM; 330,000 compounds, 0.28% hits; AID 493012, 2011;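 active means inhibition of at least 40% at 20 µM, with no more than 30% in the related APOBEC3A deaminase screen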;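 further: plate controls were DMSO wells with A3G for no effect and wells lacking A3G enzyme for full effect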
A3A deaminase: APOBEC3A ssDNA deaminase inhibitors, primary screen, selectivity assay for APOBEC3G inhibitor project, biochemical, FAM/TAMRA oligo cleavage fluorescence; 330,000 compounds, 0.41% hits; recombinant A3A, FAM/TAMRA ssDNA deamination fluorescence; inhibition, % at 20 µM; AID 493011, 2011; DNA dC->dU-editing enzyme APOBEC-3A (Homo sapiens), P31941;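 active means at least 40% inhibition at 20 µM here, with at most 30% in a related deaminase screen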;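 further: plate controls were A3A with DMSO for no effect and wells lacking A3A enzyme for full effect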
Target sequence (P31941 whole entry, looked up): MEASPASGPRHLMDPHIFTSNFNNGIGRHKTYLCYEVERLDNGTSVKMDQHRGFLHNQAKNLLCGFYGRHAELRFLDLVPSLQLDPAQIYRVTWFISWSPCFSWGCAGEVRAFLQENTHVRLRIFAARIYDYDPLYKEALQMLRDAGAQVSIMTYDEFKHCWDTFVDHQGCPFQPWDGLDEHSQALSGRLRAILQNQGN
PolyA inhibitor: polyadenylation inhibitors in yeast reporter cells, primary screen, luminescence, S. cerevisiae | S. cerevisiae SKY197-pL101 polyadenylation reporter, beta-gal luminescence; efflux-impaired pdr1/pdr3 knockout yeast; score 100 = 6 SD above DMSO | activity score, % at 12 µM | 300,000 compounds, 0.02% hits;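 active means lowest replicate activity score at least 50, where 100 means six control SD above control mean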;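 further: yeast exposed to compound for 9 h at 30 °C; higher score means more reporter readthrough which indicates perturbed polyadenylation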
Arrestin-AP2 inh: inhibitors of beta-arrestin/AP2 binding, primary screen, biochemical, GPCR trafficking, flow cytometry. FITC-arrestin peptide / GST-AP2 beads; AP2 beta2 appendage carries R879A mutation. inhibition, % at 10 µM. AID 504490, 2011. beta-arrestin 1 C-terminal peptide binding to AP2 beta2-adaptin appendage (human). 340,000 compounds, 0.31% hits;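 active means inhibition above a set limit, near 3 SD of compounds lacking own fluorescence, cut at about 54% in these data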;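 further: plate controls were DMSO wells for no effect and 5 µM unlabelled arrestin peptide for full effect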
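Assay system: GST-AP2 R879A bound to glutathione beads, E. coli-expressed; Medium: PBS with 0.05% Tween 20 and 0.1% BSA; Also added: fluorescein-tagged arrestin peptide at 50 nM final; Timing: 12 min plus 1 h, RT; Measured by: flow cytometry, FL1 (488/535 nm); Evaluation: percent drop in bead-associated FITC signal.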
AHR act: AHR activators, primary screen, cell-based, luminescence, luciferase reporter, human. AHR-responsive luciferase reporter cells. activation, % at 5 µM. 320,000 compounds, 2.5% hits; in the data active means activation above about 47%;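 further: 0% = vehicle wells and 100% = reference agonist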
UCH37 inh: inhibitors of human UCH37 deubiquitinase, primary screen, biochemical, Ub-AMC cleavage, fluorescence; Ubiquitin carboxyl-terminal hydrolase isozyme L5 (Homo sapiens), Q9Y5K5; purified proteasome/UCH37; inhibition, % (test concentration not listed); 330,000 compounds, 0.33% hits;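 active means mean inhibition over replicate wells above about 20%, limit read from the data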;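 further: 0% = compound-free wells with enzyme and 100% = wells lacking proteasome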
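Signal – fluorescence, ex 355 nm, em 460 nm · System – Proteasome-bound UCH37 · Input – 0.15 nM proteasome as dispensed · Timing – 30 min preincubation with enzyme, 25 min cleavage at room temperature · Read-out basis – percent inhibition of cleavage signal versus uninhibited and no-proteasome wells · Medium – Tris-HCl pH 7.4 with ATP-MgCl2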
AHR act confirm: AHR activators, confirmation, cell-based, luminescence, luciferase reporter, human. activation, % at 9 µM. human cells, AHR-responsive luciferase reporter. AID 2845, 2010. 2,300 compounds, 87% hits. shares compounds with AHR act; in the data active means activation above about 49%;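 further: HepG2 hepatoma cells carrying a DRE-driven firefly luciferase reporter; 0% = vehicle wells and 100% = reference agonist wells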
PXR counter: human PXR activators, counter-screen for AHR activator project, cell-based, luciferase luminescence. shares compounds with AHR act. AID 434939, 2010. 2,300 compounds, 88% hits. activation, % at 11.6 µM. cell-based PXR reporter; in the data active means activation above about 11%;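 further: human hepatoma DPX-2 cells expressing full-length human PXR; 0% = DMSO and 100% = reference agonist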
Target sequence (O75469 whole entry, looked up): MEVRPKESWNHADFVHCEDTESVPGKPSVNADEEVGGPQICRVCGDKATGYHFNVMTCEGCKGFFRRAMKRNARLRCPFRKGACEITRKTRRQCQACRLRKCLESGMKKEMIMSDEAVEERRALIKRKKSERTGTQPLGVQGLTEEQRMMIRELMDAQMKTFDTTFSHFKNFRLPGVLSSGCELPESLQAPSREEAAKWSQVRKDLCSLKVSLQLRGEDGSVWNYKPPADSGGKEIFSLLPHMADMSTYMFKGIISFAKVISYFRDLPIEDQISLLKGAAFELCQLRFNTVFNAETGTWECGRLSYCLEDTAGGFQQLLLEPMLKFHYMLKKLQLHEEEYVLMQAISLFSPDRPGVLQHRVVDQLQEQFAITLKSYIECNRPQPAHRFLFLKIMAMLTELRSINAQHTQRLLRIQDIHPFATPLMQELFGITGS
* hit, by the source's call; i = inactive; · = no result shown.

SMILES | A3G deaminase | A3A deaminase | PolyA inhibitor | Arrestin-AP2 inh | AHR act | UCH37 inh | AHR act confirm | PXR counter
O=C(N/N=C/C=C\c1ccccc1[N+](=O)[O-])c1cccnc1 | -10.8 | -4.8 | 4.1 | -9.3 | 20.4 | · | · | ·
COc1ccc(C=NNC(=O)c2cccnc2)cc1CN1CCOCC1 | · | · | · | · | · | 8.8 | · | ·
COc1cccc(-c2c(C(=O)NN=C(C)COc3ccccc3)nnn2-c2nonc2N)c1 | · | · | · | · | · | 0.3 | · | ·
Cc1ccccc1C(=O)Nc1ccc2c(c1)C(=O)NC2=O | -6.8 | -0.5 | 29.0 | -9.5 | 9.6 | -109.2 | · | ·
Cc1cc(NC(=O)CCC(=O)N(c2ccc(F)cc2)C(C(=O)NC2CCCC2)c2ccncc2)no1 (stereo not drawn) | -2.5 | 0.9 | 15.0 | -11.2 | 90.5* | -0.9 | 81.2* | 20.7*
COc1ccc(C(=O)NN)cc1COc1ccc(Br)cc1 | -4.6 | -5.2 | -14.5 | -2.2 | 101.9* | 3.9 | 89.6* | 17.0*
O=[N+]([O-])c1cc(C=NNc2nc3ccccc3[nH]2)c(O)cc1O | · | · | · | · | · | 15.8 | · | ·
Cc1nc(NCCc2ccc(F)cc2)c(C#N)c(C)c1[N+](=O)[O-] | -0.9 | 0.5 | -13.2 | 1.1 | 108.2* | 5.3 | 112.8* | 23.8*
CCN(CC)S(=O)(=O)c1cccc(C(=O)OCC(=O)Nc2ccc3c(c2)c2ccccc2n3CC)c1 | -8.8 | 6.5 | 13.6 | 20.5 | 83.1* | -1.9 | 80.3* | 32.8*
Cc1cc(C)n2ncc(-c3cccc(Br)c3)c2n1 | 0.8 | 1.7 | 2.4 | 6.1 | 87.9* | -11.0 | 119.8* | 24.2*
NC(=S)NN=Cc1cc([N+](=O)[O-])ccc1OCCOc1ccccc1 | · | · | · | · | · | 4.8 | · | ·
COc1cc(C=NNC(=O)c2nnn(-c3nonc3N)c2C(C)C)ccc1OCc1ccc(F)cc1 | · | · | · | · | · | -19.5 | · | ·
CC(C)c1ccc(Nc2nc(NCc3ccco3)nc(N3CCOCC3)n2)cc1 | -6.2 | -3.0 | -5.9 | 1.6 | 84.6* | 2.4 | 86.1* | 32.2*
O=C(NCCc1ccccc1)c1ccccc1Cl | -1.4 | 2.0 | -10.2 | 6.2 | -8.7 | 3.5 | · | ·
CC(=NNC(=O)CNC(=O)C(c1ccccc1)c1ccccc1)c1ccc(C)cc1 | · | · | · | · | · | 0.5 | · | ·
O=C(C=C1NCCN1)c1ccccc1 | -4.6 | -2.5 | 14.0 | 25.2 | 0.1 | 7.3 | · | ·
CC(=NNC(=O)c1cccc(Cl)c1)c1cccc(NC(=O)c2ccco2)c1 | · | · | · | · | · | -0.7 | · | ·
COc1cccc(-n2c(SCC(=O)NCCC3=CCCCC3)nc3n[nH]c(C)c3c2=N)c1 | -6.0 | -3.4 | 0.2 | · | 82.3* | -3.4 | 91.0* | 160.8*
COc1ccc(CNC(=O)c2ccc3c(c2)N(C)CCS3)cc1 | 1.8 | -2.1 | -3.8 | -3.1 | 37.0 | -78.5 | · | ·
COc1ccc(CNC(=O)CC(C)=NNC(=O)c2ccc(OC)cc2OC)cc1 | · | · | · | · | · | 5.4 | · | ·
COc1cc(NC(=O)c2csc(N)n2)cc(C(=O)Nc2cccc(C(F)(F)F)c2)c1 | 1.3 | 0.3 | -0.9 | 24.2 | 85.2* | -1.0 | 91.1* | 32.2*
[O-][n+]1onc2c1CCc1nnc(-c3ccccc3)cc1-2 | -6.7 | 0.3 | -7.8 | 14.5 | 96.7* | 1.2 | 80.2* | ·
Fc1ccc(-n2nnc(-c3cccnc3Cl)n2)cc1 | -3.5 | -1.2 | 0.7 | 5.0 | 79.4* | 3.4 | 69.2* | 18.6*
Cc1ccc(C(=O)c2sc3c(c2N)c(=O)[nH]c(=O)n3CCc2ccccc2)cc1 | -7.9 | -1.2 | -7.2 | 0.5 | 86.0* | -50.8 | 92.5* | 42.4*
Cc1ccc(/C=C2\C(=N)N3N=C(CC(=O)N4CCCCC4)SC3=NC2=O)cc1 | -3.3 | -0.5 | -2.7 | 34.7 | 0.8 | 3.2 | · | ·
SMILES | A3G deaminase | A3A deaminase | PolyA inhibitor | Arrestin-AP2 inh | AHR act | UCH37 inh | AHR act confirm | PXR counter
O=C(CN1CCOCC1)Nc1nc2ccc([N+](=O)[O-])cc2s1 | -6.2 | -2.3 | 5.9 | 4.2 | 133.1* | 12.2 | 91.1* | ·
FC(F)(F)c1cc(-c2ccccc2)nc(NCc2cccnc2)n1 | -9.1 | 0.3 | 7.9 | 37.3 | 90.5* | -15.4 | 27.7 | 42.9*
Cc1cc(C)c(-c2cc(NC(=O)COC(=O)c3ccc(C#N)cc3)n(-c3ccccc3)n2)cc1C | -8.2 | -1.8 | -21.8 | 1.6 | 129.1* | 1.1 | 105.3* | 81.9*
O=C(Nc1ccccc1C(=O)N/N=C/c1ccc(O)cc1)c1ccccc1 | 2.6 | 3.8 | -11.8 | 9.5 | 102.6* | · | 88.3* | 28.3*
COc1ccccc1NC(=O)c1nnn(CC(=O)Nc2ccccc2)c1N | -6.1 | -3.6 | 4.8 | 30.1 | 47.0* | -4.5 | · | ·
CCn1c(SCC(=O)NN=Cc2ccccc2OCC(=O)O)nnc1-c1ccc(Cl)cc1 | · | · | · | · | · | 3.7 | · | ·
O=C(O)c1ccc(NN=Cc2cccc3nccnc23)cc1 | · | · | · | · | · | 16.9 | · | ·
Cc1cc(N2CCCC2)ccc1/C=C1/C(=O)N(C)C(=S)N1C | -1.6 | -1.4 | -0.2 | -7.2 | 32.2 | · | · | ·
c1ccc(NCCc2ccccn2)cc1 | · | · | · | 0.0 | · | 5.1 | · | ·
O=C(C[n+]1ccccc1)NN=Cc1cc(Br)ccc1F | · | · | · | · | · | 3.6 | · | ·
Cc1c(C(=O)Nc2ccccc2)csc1-c1ccccc1 | -7.6 | -3.0 | 1.6 | 3.4 | -5.4 | 5.6 | · | ·
Cc1[nH]c2ccccc2c1/C=C/c1cc[n+](C)cc1 | · | · | -12.7 | -16.1 | · | · | · | ·
COc1cc(NC(=O)c2cccs2)c(OC)cc1NC(=O)c1ccco1 | 0.2 | -0.7 | 3.8 | 10.7 | 93.9* | -5.5 | 117.0* | 10.4*
CC(=NNC(=O)c1ccc(-c2ccccc2)cc1)c1ccco1 | · | · | · | · | · | -5.1 | · | ·
N#C/C(=C\c1c(Cl)cccc1Cl)c1nc2ccccc2[nH]1 | -3.7 | 0.0 | -31.9 | 8.6 | 68.6* | -86.7 | · | ·
CCCn1c(-c2cccs2)nc2nc3ccccc3nc21 | -10.6 | -3.8 | -12.0 | 8.7 | 100.3* | i | 147.3* | 37.0*
CC(=O)c1c(C)[nH]c(C(=O)Nc2ccc(Cl)c(S(=O)(=O)N(C)C)c2)c1C | -2.4 | -1.9 | 0.6 | -9.9 | 80.6* | 3.5 | 83.3* | 53.2*
COc1cccc(/C=C/c2ccc3cccc(O)c3n2)c1 | -5.7 | -4.7 | -20.9 | -9.9 | 83.1* | 7.1 | 120.2* | 21.7*
CC(C)(C)NC(=O)CSc1nc2ccc(NC(=O)CSc3nnnn3Cc3ccccc3)cc2s1 | -10.7 | -5.9 | -5.5 | -0.1 | 7.9 | 6.5 | · | ·
Cc1ccc(OCCOc2ccc(Br)cc2/C=N\NC(N)=O)cc1 | -5.6 | -4.1 | 3.6 | 12.4 | 92.5* | · | 27.0 | 5.9
CC(=NOCC(=O)NN=Cc1ccc(C)cc1O)c1cccs1 | · | · | · | · | · | -5.2 | · | ·
